From ChEMBL document CHEMBL4699441, “Identification and Preclinical Evaluation of the Bicyclic Pyrimidine γ-Secretase Modulator BMS-932481” (ACS Med Chem Lett, 2019) come the findings set out here.

Broadly, the IC50 is the concentration that inhibits the measured activity by half. What is called EC50 is the midpoint of the concentration-response curve. A word on the pKa: it is the pH at which an ionisable group is half protonated. By Vdss is commonly meant a proportionality between amount in the body and measured concentration, not a real space. One may read the AUC as concentration integrated over time.

Series [1] deals with T1, UDP-glucuronosyltransferase 1A1 (Homo sapiens, UniProt P22309).
T1 sequence (P22309 whole entry): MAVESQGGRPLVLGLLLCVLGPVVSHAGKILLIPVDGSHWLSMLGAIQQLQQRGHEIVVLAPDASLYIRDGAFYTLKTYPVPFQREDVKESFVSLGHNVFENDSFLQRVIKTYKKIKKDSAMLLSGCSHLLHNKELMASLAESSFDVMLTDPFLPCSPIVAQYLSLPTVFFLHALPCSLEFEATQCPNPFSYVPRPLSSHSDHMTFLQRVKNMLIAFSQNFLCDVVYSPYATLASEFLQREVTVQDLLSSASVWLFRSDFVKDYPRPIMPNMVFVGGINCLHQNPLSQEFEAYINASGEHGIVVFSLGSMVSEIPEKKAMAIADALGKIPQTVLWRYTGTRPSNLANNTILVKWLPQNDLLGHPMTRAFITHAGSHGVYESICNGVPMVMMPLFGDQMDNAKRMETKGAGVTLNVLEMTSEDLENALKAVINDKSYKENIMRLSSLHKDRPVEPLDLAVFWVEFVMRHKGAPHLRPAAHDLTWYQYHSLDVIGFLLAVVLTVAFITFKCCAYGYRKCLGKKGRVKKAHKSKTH
The series is described as follows: Inhibition of human UGT1A1. The series is classed as ADME.

Series [2] can be described thus: Ratio of drug level in brain to plasma in Harlan Sprague-Dawley rat at 10 mg/kg, po measured after 5 hrs. It counts as ADME, organism-based. Conditions: read-out: BPR.
Series [3] concerns the target T2, Nuclear receptor subfamily 1 group I member 2 (Homo sapiens, UniProt O75469).
T2 sequence (O75469 whole entry): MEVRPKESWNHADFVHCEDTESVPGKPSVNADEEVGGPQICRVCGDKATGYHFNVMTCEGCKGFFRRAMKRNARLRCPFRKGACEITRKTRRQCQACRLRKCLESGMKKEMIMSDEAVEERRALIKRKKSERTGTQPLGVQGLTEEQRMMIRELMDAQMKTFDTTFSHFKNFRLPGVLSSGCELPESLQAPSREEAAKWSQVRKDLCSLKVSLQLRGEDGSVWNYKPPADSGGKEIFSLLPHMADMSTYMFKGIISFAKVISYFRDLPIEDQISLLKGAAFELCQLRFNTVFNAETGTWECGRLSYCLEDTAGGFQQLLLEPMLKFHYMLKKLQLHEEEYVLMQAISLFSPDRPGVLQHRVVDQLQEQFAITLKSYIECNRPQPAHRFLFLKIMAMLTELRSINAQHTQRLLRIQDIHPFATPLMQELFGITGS
Kind of series: Transactivation of PXR (unknown origin) assessed as CYP450 induction. It counts as ADME.

Series [4] is described as follows: Inhibition of amyloid beta (1 to 40) secretion in human H4 cells overexpressing APP incubated for overnight by HTRF analysis. The series is classed as functional, cell-based. Background: TR-FRET usually uses a lanthanide donor and a delayed reading to cut background.
Series [5] is described as follows: Inhibition of amyloid beta (x to 42) secretion in human H4 cells overexpressing APP incubated for overnight by HTRF analysis. The series is classed as functional, cell-based.
Series [6] in a line: Metabolic stability in Sprague-Dawley rat assessed as half life incubated for 24 hrs by LC-MS/MS analysis. It counts as ADME.
Series [7] can be described thus: Fraction unbound in Sprague-Dawley rat plasma measured after 24 hrs by LC-MS/MS analysis. The series is classed as ADME, cell-free.
Series [8] in a line: Fraction unbound in mouse plasma measured after 24 hrs by LC-MS/MS analysis. The series is classed as ADME, cell-free.
Series [9] deals with T3, Cytochrome P450 1A2 (Homo sapiens, UniProt P05177).
T3 sequence (P05177 whole entry): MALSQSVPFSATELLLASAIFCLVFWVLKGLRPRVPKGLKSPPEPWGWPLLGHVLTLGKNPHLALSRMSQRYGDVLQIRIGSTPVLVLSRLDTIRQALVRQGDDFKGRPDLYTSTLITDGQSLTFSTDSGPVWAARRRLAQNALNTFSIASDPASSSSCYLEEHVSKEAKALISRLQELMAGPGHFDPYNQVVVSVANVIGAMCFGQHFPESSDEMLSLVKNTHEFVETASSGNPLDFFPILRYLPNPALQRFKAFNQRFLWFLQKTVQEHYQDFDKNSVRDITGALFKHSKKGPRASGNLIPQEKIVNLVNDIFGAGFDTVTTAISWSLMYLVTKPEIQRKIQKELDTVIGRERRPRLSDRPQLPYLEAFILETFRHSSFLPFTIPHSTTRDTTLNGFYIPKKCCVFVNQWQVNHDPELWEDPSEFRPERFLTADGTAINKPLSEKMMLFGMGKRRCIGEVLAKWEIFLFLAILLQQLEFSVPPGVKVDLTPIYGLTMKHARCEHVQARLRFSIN
Kind of series: Inhibition of CYP1A2 in human liver microsomes. The series is classed as ADME.

The target of series [10] is T4, Cytochrome P450 3A4 (Homo sapiens, UniProt P08684). The series is described as follows: Inhibition of CYP3A4 in human liver microsomes measured after 30 mins. The series is classed as ADME. In general terms: Liver microsomes are a subcellular fraction often used to study metabolism.
T4 sequence (P08684 whole entry): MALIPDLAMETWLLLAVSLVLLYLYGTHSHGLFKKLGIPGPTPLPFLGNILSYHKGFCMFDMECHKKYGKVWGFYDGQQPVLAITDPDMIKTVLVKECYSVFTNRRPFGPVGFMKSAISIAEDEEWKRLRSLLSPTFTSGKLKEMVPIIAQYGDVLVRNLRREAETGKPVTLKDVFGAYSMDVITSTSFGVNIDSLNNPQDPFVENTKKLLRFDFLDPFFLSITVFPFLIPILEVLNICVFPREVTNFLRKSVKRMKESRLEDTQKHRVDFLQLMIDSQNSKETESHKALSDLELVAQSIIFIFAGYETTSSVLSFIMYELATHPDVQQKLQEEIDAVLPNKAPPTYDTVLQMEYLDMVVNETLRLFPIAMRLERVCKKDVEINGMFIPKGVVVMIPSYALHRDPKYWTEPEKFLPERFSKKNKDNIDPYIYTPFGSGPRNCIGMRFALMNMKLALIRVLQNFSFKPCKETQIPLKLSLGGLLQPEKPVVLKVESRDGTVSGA
In series [11] the target is T4, Cytochrome P450 3A4. Kind of series: Time dependent inhibition of CYP3A4 in human liver microsomes assessed as inactivation constant. It counts as ADME.
Series [12] can be described thus: Dissociation constant, pKa of compound. The series is classed as physicochemical.
A short description of series [13]: Dissociation constant, pKa of compound by spectrophotometric analysis. The series is classed as physicochemical.
A short description of series [14]: Volume of steady state distribution in Sprague-Dawley rat at 2 mg/kg, iv measured up to 24 hrs by LC-MS/MS analysis. It counts as ADME, organism-based. As to conditions: in vivo. The gist of the method: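 Sprague–Dawley rats; 2 mg/kg given as 5 min iv infusion in 9:1 PEG:EtOH; n = 5; volume of distribution at steady state.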
Series [15] is described as follows: Oral bioavailability in Sprague-Dawley rat at 2 mg/kg dosed as nano suspension measured up to 24 hrs by LC-MS/MS analysis. It counts as ADME, organism-based. Conditions: in vivo. Summed up: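 Oral dosing as a nanosuspension in Sprague–Dawley rat, male Beagle dog and male cynomolgus monkey; dogs pretreated with pentagastrin.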
Series [16] can be described thus: Volume of steady state distribution in cynomolgus monkey at 1 mg/kg, iv measured up to 24 hrs by LC-MS/MS analysis. The series is classed as ADME, organism-based, Macaca fascicularis. Conditions: in vivo. Summed up: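 Male Beagle dog or male cynomolgus monkey; 1 mg/kg as 5 min iv infusion in 9:1 PEG:EtOH; n = 3; volume of distribution at steady state.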
Series [17] can be described thus: Half life in Beagle dog at 1 mg/kg, iv measured up to 24 hrs by LC-MS/MS analysis. The series is classed as ADME, organism-based, Canis lupus familiaris. Conditions: in vivo. The gist of the method:
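Male Beagle dogs and male cynomolgus monkeys, 1 mg/kg by 5 min iv infusion in 9:1 PEG:EtOH, n=3.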

The nature of series [18]: Cardiotoxicity in unconscious telemeterized rabbit assessed as change in QTcf time at 3 mg/kg. The series is classed as toxicity, organism-based, Oryctolagus cuniculus. Conditions: in vivo.
The nature of series [19]: Toxicity in Beagle dog assessed as changes in bilirubin level at 300 mg/kg, po. It counts as organism-based, Canis lupus familiaris. Conditions: in vivo. The gist of the method: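 Dogs given a single acute oral dose of 300 mg/kg; bilirubin and other clinical pathology assessed; Cmax and AUC measured.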
Series [20] is described as follows: AUC in Beagle dog at 300 mg/kg, po measured up to 24 hrs by LC-MS/MS analysis. The series is classed as ADME, organism-based, Canis lupus familiaris. Set-up: route oral, dose 300 mg/kg, time >=24. As to conditions: in vivo. Summed up: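 Dogs given an acute single oral dose of 300 mg/kg; plasma Cmax and AUC measured alongside bilirubin and other clinical pathology assessments.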

Series [21] in a line: Toxicity in Beagle dog assessed as hyperbilirubinemia at 150 mg/kg, po administered for 1 month. The series is classed as organism-based, Canis lupus familiaris. Conditions: in vivo, 730 h, time 1 months. Summed up: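 One-month oral toxicity study in dogs; high dose 150 mg/kg; bilirubin assessed.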
The nature of series [22]: Plasma exposure (AUC) in rat at 3 mg/kg measured after 24 hrs.

Each structure is given as a SMILES string.

Turning to `CNc1nc(Nc2ccc(-n3cnc(C)n3)c(OC)c2)nc2c1CC[C@H]2c1ccc(F)cc1`, the half-maximal inhibitory concentration (IC50) is 1400 nM in series [1]; 25 nM in series [4]; 5.5 nM in [5]; greater than 40000 nM in [9]; 200 nM in series [10]. Further, the Kp at 5 h in series [2] is 0.23. The EC50 in series [3] is greater than 2700 nM. For the same compound, the t1/2 in [6] stood at 0.467 h; in series [17] it was 8.7 h. The Fu in series [7] and in [8] was 0.7% throughout. In series [11], the Kinact turned out to be 0.47 min⁻¹. The pKa in [12] amounted to 2; in series [13], 5.9. The distribution volume (Vdss) in series [14] was determined as 2.3 L/kg; in series [16], 5.4 L/kg. The compound further yielded a F in [15] of 98%. In addition, the Activity entry in series [18] is reported as “Non-Toxic”; in [19] it was “Non-Toxic”; in series [21], “Toxic”. In addition, the AUC in series [20] was found to be 180 µM·h. In series [22], this compound displayed an AUC at 24 h of 9.7 µM·h.
